Source: ChEMBL document CHEMBL4382201 (J Med Chem, 2018)
Values after ≈ are worked out from the molar mass of the structure shown. Active and inactive are the calls of the source. No cut-off for these calls is given here.

Key:
[1] = Drug level in DMSO-d6/PBS buffer treated with N,N-bis(2-chloroethyl)-4-(4,4,5,5-tetramethyl-1,3,2-dioxaborolan-2-yl)aniline assessed as compound formation after 10 days in presence of GSH by IT-TOF mass analysis; assay type: physicochemical; conditions: 240 h
[2] = Drug metabolism in PBS buffer assessed as 4-(bis(2-chloroethyl)amino)phenylboronic acid formation at pH 6 to 7 after 48 hrs
[3] = Drug metabolism in DMSO-d6/PBS buffer assessed as 2-((2-chloroethyl)(4-(4,4,5,5-tetramethyl-1,3,2-dioxaborolan-2-yl)phenyl)amino)ethanol formation after 10 days in presence of GSH by IT-TOF mass analysis
[4] = Drug metabolism in DMSO-d6/PBS buffer assessed as 4-(bis(2-chloroethyl)amino)phenylboronic acid formation after 10 days in presence of GSH by IT-TOF mass analysis
dsDNA [5] = assay: Induction of DNA-interstanded-cross-link formation in [32P]-labeled 49-mer duplex DNA (unknown origin) at 1 mM in absence of H2O2 after 16 hrs by PAGE relative to control; assay type: functional
Method in brief: (§1)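 A 32P-labelled 49-mer, annealed with 1.5 equiv complement (65 °C for 3 min in 10 mM potassium phosphate pH 7, 100 mM NaCl, then slow cooling), was used at 1.0 µM before final dilution. Duplex was mixed with compound (final 1 mM), NaCl and potassium phosphate pH 8, with or without H2O2. Incubation 16 h at room temperature, formamide quench, then 20% denaturing PAGE.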

dsDNA [6] = assay: Induction of DNA-interstanded-cross-link formation in [32P]-labeled 49-mer duplex DNA (unknown origin) at 1 mM in presence of H2O2 after 16 hrs by PAGE relative to control; assay type: functional; method in brief: as §1
SR = assay: Growth inhibition of human SR cells after 48 hrs by SRB assay; assay type: functional
Method in brief: (§2)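 NCI-60 five-dose screen at 100 µM, 10 µM, 1 µM, 100 nM and 10 nM. Incubation 48 h at 37 °C, 5% CO2, 100% humidity. Growth was expressed relative to the no-drug control and to the time-zero cell number, and GI50 was derived from these values.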

MDA-MB-468 [7] = assay: Growth inhibition of human MDA-MB-468 cells after 48 hrs by SRB assay; assay type: functional; conditions: MDA-MB-468, 48 h; method in brief: as §2
[8] = Solubility of the compound in PBS buffer at 10 mM at pH 7.4 by UV-based analysis; assay type: physicochemical
Method in brief: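 Compound (10 mM DMSO stock) was diluted into pH 7.4 buffer (ethanolamine/KH2PO4/potassium acetate/KCl) to a final 5% DMSO. After sonication and 18 h agitation the mixture was filtered and scanned by UV at 230-800 nm. Solubility was calculated from calibration plots made in 20% acetonitrile buffer, in quadruplicate, with solubility standards on each plate.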

MDA-MB-468 [9] = assay: Growth inhibition of human MDA-MB-468 cells after 48 hrs by […]; assay type: functional, cell-based; conditions: MDA-MB-468, 48 h
[10] = system: Panel NCI-60 (60 carcinoma cell lines); assay: Growth inhibition of human NCI60 cells at 10 uM after 48 hrs by SRB assay relative to control; assay type: functional, cell-based
Method in brief: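 NCI-60 one-dose screen: cells exposed to 10 µM for 48 h at 37 °C, 5% CO2, 100% humidity. Percent growth is given relative to the no-drug control and the time-zero cell count.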

With `CC1(C)OB(c2ccc(N(CCO)CCCl)cc2)OC1(C)C` the Drug uptake [1] was “Active”.

In the case of `CC1(C)OB(c2ccc(N(CCCl)CCCl)cc2)OC1(C)C`, the Drug metabolism [2] is reported as “Metabolite detected”, the Drug metabolism [3] is reported as “Metabolite detected” and the Drug metabolism [4] is reported as “Metabolite detected”. For the same molecule, the Activity (dsDNA [5]) was 1.5 to 15%, the Activity (dsDNA [6]) was less than 65% and the GI50 (SR) was 0.63 µM. It also gave a GI50 (MDA-MB-468 [7]) of 1.6 µM, a solubility [8] of 167 µM (≈ 57.5 µg/mL) and an IC50 (MDA-MB-468 [9]) of 24.6 µM.

For `COC(=O)C(CSCc1cc(B2OC(C)(C)C(C)(C)O2)ccc1N(CCCl)CCCl)NC(=O)OC(C)(C)C` (centres undefined), the Activity (dsDNA [5]) was less than 5% and the “growth inhibition (GI)” value [10] was “inactive”.

`N[C@@H](Cc1ccc(N(CCCl)CCCl)cc1)C(=O)O` [MELPHALAN] showed an Activity (dsDNA [5]) of 4.9% and an IC50 (MDA-MB-468 [9]) of 48.7 µM.
